# Assay outcomes: PubChem, The Scripps Research Institute Molecular Screening Center
# This is a sample that favours compounds with a hit; in the whole collection about 3.2% have one here.
# LEDGF integ inh – blockers of LEDGF/p75-dependent integrase strand transfer – biochemical, TR-FRET, high throughput, primary screen; AID 743269, 2014; TR-FRET IN-LEDGF/p75 DNA integration, Eu/Cy5; inhibition, % at 3.7 µM; hit rate 0.64% among 370,000; HIV-1 integrase (with human LEDGF/p75);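 active = inhibition above the screen-wide mean plus 3 SD, cut at about 13% in these data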;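 also: signal is the Cy5 over europium emission ratio at 671 and 618 nm; 0% = plate median of compound wells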
# rCAG RNA binder – binders of r(CAG) RNA repeats, primary screen, biochemical, fluorescence | inhibition, % at 3 µM | AID 651821, 2012 | r(CAG) RNA repeat, TO-PRO-1 dye displacement fluorescence | hit rate 1.3% among 370,000;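 active = inhibition above the plate cutoff, the mean of all test compounds on that plate plus 3 SD, cut at about 35% in these data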;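 also: 0% = DMSO alone and 100% = 100 µM mitoxantrone as full dye displacement; higher means more dye released from RNA so lower well fluorescence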
# DAGLB inhibitor – DAGLB lipase inhibitors, primary screen, biochemical, fluorescence, HTS; Diacylglycerol lipase-beta (Homo sapiens), Q8NCG7; HEK293T DAGLB membrane lysate, EnzChek fluorogenic substrate; inhibition, % at 5.17 µM; hit rate 0.059% among 340,000; in the data active = inhibition above about 34%;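 also: 0% = enzyme with vehicle and 100% = wells lacking enzyme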
# Target sequence (Q8NCG7 whole entry, looked up): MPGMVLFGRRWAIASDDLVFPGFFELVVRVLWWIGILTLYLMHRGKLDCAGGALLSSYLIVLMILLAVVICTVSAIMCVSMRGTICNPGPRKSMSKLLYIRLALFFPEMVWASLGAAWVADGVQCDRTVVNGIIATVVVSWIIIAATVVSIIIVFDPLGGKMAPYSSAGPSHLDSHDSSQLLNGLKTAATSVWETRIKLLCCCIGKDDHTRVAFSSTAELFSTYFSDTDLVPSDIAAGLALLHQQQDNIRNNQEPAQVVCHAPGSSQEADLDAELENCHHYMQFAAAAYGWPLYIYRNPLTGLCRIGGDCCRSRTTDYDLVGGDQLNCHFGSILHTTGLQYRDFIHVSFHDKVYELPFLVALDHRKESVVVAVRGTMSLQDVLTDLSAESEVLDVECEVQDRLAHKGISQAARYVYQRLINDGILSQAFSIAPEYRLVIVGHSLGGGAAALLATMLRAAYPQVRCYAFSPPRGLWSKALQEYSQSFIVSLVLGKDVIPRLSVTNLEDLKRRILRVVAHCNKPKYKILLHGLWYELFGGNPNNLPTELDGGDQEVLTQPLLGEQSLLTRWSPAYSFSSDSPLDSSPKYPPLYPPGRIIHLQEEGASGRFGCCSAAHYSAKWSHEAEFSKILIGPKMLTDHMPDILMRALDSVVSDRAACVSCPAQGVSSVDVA
# PRMT1 FP inh – PRMT1 methyltransferase inhibitors, primary screen, biochemical, fluorescence polarization. AID 652257, 2013. recombinant PRMT1, activity-based probe fluorescence polarization. hit rate 1.3% among 370,000. inhibition, % at 2.79 µM;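 active = inhibition above about 21% made by adding two undisclosed values, limit read from the data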
# mABHD4 FP – ABHD4 inhibitors, primary screen, biochemical, fluorescence polarization, mouse. (Lyso)-N-acylphosphatidylethanolamine lipase (Mus musculus), Q8VD66. purified mABHD4, FP-Rh probe fluorescence polarization. inhibition, % at 8.92 µM. hit rate 0.54% among 370,000;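 active = inhibition exceeding the mean over every tested compound plus 3 SD, cut at about 30% in these data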;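 also: 0% = plate median of compound wells and 100% = S159A mutant with DMSO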
#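 Assay system: mouse ABHD4 enzyme, wild type / Also added: fluorescent activity-based probe FP-Rh / Doses: single nominal dose of 8.92 µM, 0.89% DMSO final / Timing: 45 min compound pre-incubation plus 60 min probe step, 25 °C / Signal: FP readout, ex 525 nm / em 598 nm / Control set: S159A mutant/DMSO as 100%, compound-well median as 0%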
# HTRA1 inh – HTRA1 serine protease inhibitors, primary screen, biochemical, fluorescence polarization, HTS | recombinant HTRA1, FP-rhodamine activity-based probe | inhibition, % at 5.96 µM | AID 504803, 2011 | Q92743 | hit rate 0.5% among 340,000; in the data active = inhibition above about 36%;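 also: 0% = enzyme with DMSO and 100% = wells lacking enzyme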
# PRMT1 inh conf – PRMT1 methyltransferase inhibitors, confirmation, biochemical, fluorescence polarization, triplicate. shares compounds with PRMT1 FP inh. recombinant His-PRMT1, activity-based probe fluorescence polarization. inhibition, % at 2.79 µM. hit rate 42% among 3,300. AID 687036, 2013;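 active = mean inhibition across replicates above the hit cutoff derived for the earlier primary screen, cut at about 22% in these data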
# * hit, by the source's call; . = not tested or not shown.
SMILES,LEDGF integ inh,rCAG RNA binder,DAGLB inhibitor,PRMT1 FP inh,mABHD4 FP,HTRA1 inh,PRMT1 inh conf
NNC(=O)c1sc2nc(N3CCOCC3)c3c(c2c1N)CCCC3,0,7,.,-2,4,.,.
CCOc1ccccc1N1C(=O)CC(Sc2n[nH]c(-c3ccccc3)n2)C1=O (configuration not stated),2,13,-1,73*,1,6,78*
CC(=O)Oc1ccc(N2C(=O)CC(N3CCOCC3)C2=O)cc1 (configuration not stated),0,4,-2,43*,1,1,11
Cc1noc(NS(=O)(=O)c2ccc(NC(=O)CSc3ncccn3)cc2)c1C,-1,1,-1,5,2,-1,.
CCn1c(=O)c2sccc2n2c(CCCC(=O)N3CCN(c4ccccn4)CC3)nnc12,2,-6,-4,1,0,-2,.
O=[n+]1c2c(n([O-])c3ccccc31)CCCC2,1,2,1,76*,1,6,-2
O=C(Cc1cccc(NC(=O)C2CCN(C(=O)C3CCCCC3)CC2)c1)Nc1cccc(C(=O)N2CCOCC2)c1,-5,2,0,3,7,1,.
CCOC(=O)N1CCN(S(=O)(=O)c2ccc(C(=O)N(CCCN(C)C)c3nc4c(F)cc(F)cc4s3)cc2)CC1,-4,-6,0,1,3,-7,.
Cc1ccc(S(=O)(=O)N2CCN(C(=O)c3cccs3)CC2)c(C)c1,0,-4,.,4,2,.,.
COc1ccc(NS(=O)(=O)c2ccc(NC(=O)CCNS(=O)(=O)c3ccc(C)cc3)cc2)cc1,-3,20,0,1,-6,-25,.
COC(=O)C1CCN(C(=O)c2ccc3nccnc3c2)CC1,-4,-4,-2,26*,7,7,4
Cc1cc2ncn(C3CC(O)C(CO)O3)c2cc1C (configuration not stated),1,1,-1,1,-4,2,.
CCN1C(=O)CC(NNC(=O)c2ccccc2)C1=O (configuration not stated),2,1,1,-7,4,2,.
COc1nc(Nc2nc3ccccc3c(=O)[nH]2)nc2ccc(C)cc12,5,13,-2,-3,-2,3,.
Cc1ccc(S(=O)(=O)/N=C2/NC(=O)/C(=C/c3cccnc3)S2)cc1,0,15,8,-2,-3,-3,.
CCc1ccc(NC(=O)c2nc(S(=O)(=O)Cc3ccccc3)ncc2Cl)cc1,-2,3,0,31*,-17,-9,26*
CC(=O)N1CCSc2ccc(S(=O)(=O)Nc3cccc(C)c3)cc21,4,5,-3,1,-13,-1,.
CCCN1CNC(=S)N(Cc2ccccc2)C1,2,-2,1,-2,7,4,.
O=C(COc1ccccc1)Nc1nc(-c2ccncc2)cs1,-4,6,-3,35*,-11,-13,34*
CCOC(=O)/C=C1\SCC(=O)N1CC(=O)c1ccc[nH]1,2,9,2,0,-2,7,.
O=C(Sc1ccc(Cl)cc1)c1ccccn1,-3,-4,3,47*,10,3,44*
Cc1ccc(NCCC(=O)c2cccc([N+](=O)[O-])c2)c(C)c1,-2,4,-2,37*,3,-3,40*
c1coc(CNc2ncnc3c2oc2ccccc23)c1,5,0,-1,1,2,-7,.
Nc1ccccc1N=c1ssnc1Cl,-3,5,-1,69*,1,-5,58*
Cc1ccc(C)c(NC(=O)C2CC3CCC2C3)c1 (configuration not stated),0,-1,-2,3,-3,-1,.
SMILES,LEDGF integ inh,rCAG RNA binder,DAGLB inhibitor,PRMT1 FP inh,mABHD4 FP,HTRA1 inh,PRMT1 inh conf
O=C(O)Cc1c[nH]c2ccc(O)cc12,2,3,3,27*,11,3,1
Cc1cc(C)c2sc(C)[n+](CCCS(=O)(=O)[O-])c2c1,-7,13,1,51*,-1,2,32*
CC(C)CC(=O)Nc1nnc(-c2ccco2)s1,-2,1,1,0,-7,1,.
O=C(Nc1cccc([N+](=O)[O-])c1)Nc1cccc([N+](=O)[O-])c1,0,13,0,1,-2,-12,.
COc1cccc(/C=C2/CCC(CN(C)C)C2=O)c1 (configuration not stated),-4,8,-5,41*,-25,-22,71*
Cc1cc(C(=O)CCC(=O)N(C)CC(=O)Nc2c(Cl)cccc2Cl)c(C)s1,1,-2,0,28*,3,-3,1
Cc1ccc(S(=O)(=O)c2c(N)n(Cc3ccco3)c3nc4ccccc4nc23)cc1C,4,17,-3,28*,-28,-59,6
S=c1[nH]nc(-c2cc3ccccc3o2)n1Cc1ccccc1,-5,24,9,25*,11,-4,16
Cc1nnc(N=c2ssnc2Cl)o1,2,5,-2,49*,1,-3,70*
Cc1ccc(C(=O)NCc2ccc3c(c2)OCO3)c(Cl)c1,-4,0,-3,1,1,1,.
COC(=O)CSCc1nc2ccccc2[nH]c1=O,-1,3,-7,34*,1,-1,55*
Cc1cccc(NC(=O)c2ccc(-c3ccccc3[N+](=O)[O-])o2)c1,8,8,-3,3,-5,-17,.
O=C(COc1ccccc1Cl)NC(=S)Nc1cccc(NC(=O)c2ccccc2Cl)c1,-3,-2,-7,-2,-11,-36,.
Cc1cccc(NCCC(=O)c2ccc([N+](=O)[O-])cc2)c1C,3,1,-1,50*,11,-5,66*
COCCCn1nnnc1SCC(=O)N1CCN(C(=O)c2ccco2)CC1,0,-2,-2,2,4,1,.
CC1CCCC(C)N1C(=O)c1ccc(S(=O)(=O)N2CCCC2)cc1 (configuration not stated),0,1,1,-2,-2,-5,.
